Assay results from ChEMBL document CHEMBL3351721, “Cyclic adenosine 5'-diphosphate ribose analogs without a "southern" ribose inhibit ADP-ribosyl cyclase-hydrolase CD38” (J Med Chem, 2014).

Legend:
[1] = target: T1, ADP-ribosyl cyclase/cyclic ADP-ribose hydrolase 1 (Homo sapiens, UniProt P28907); experiment: Drug metabolism assessed as human CD38 catalytic domain-mediated compound hydrolysis at 1 mM by RP-HPLC method; assay type: ADME; details: 1000 µM
T1 sequence (P28907 whole entry): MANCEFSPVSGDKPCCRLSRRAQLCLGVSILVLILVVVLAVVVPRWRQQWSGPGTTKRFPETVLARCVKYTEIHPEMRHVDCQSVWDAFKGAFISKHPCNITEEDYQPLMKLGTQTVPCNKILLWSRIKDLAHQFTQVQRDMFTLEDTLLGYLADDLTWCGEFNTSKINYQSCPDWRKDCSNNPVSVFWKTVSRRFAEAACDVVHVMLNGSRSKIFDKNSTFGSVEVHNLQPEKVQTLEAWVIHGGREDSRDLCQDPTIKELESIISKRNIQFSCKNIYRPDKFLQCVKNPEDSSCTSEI
Summary of the method: (§1)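 Human CD38 catalytic domain diluted in 20 mM Tris-HCl pH 8 to 4 mg/mL or 1 μg/mL, added to inhibitor (1 mM final) at room temperature; no-enzyme control run in parallel. At time points, aliquots diluted 20-fold in water and analysed by RP-HPLC: isocratic elution, 1 mL/min, ion-pair buffer 0.17% cetrimide and 45% phosphate buffer (pH 6.4) in MeOH, photodiode array detection 210–350 nm.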

[2] = target: T1, ADP-ribosyl cyclase/cyclic ADP-ribose hydrolase 1; experiment: Inhibition of human CD38 catalytic domain assessed as reduction in cADPR hydrolysis incubated for 10 mins by fluorimetric cycling assay
[3] = target: T1, ADP-ribosyl cyclase/cyclic ADP-ribose hydrolase 1; experiment: Drug metabolism assessed as human CD38 catalytic domain-mediated compound hydrolysis at 1 mM using 1 ug/mL CD38 by RP-HPLC method; assay type: ADME; details: 1000 µM; summary of the method: as §1
[4] = target: T1, ADP-ribosyl cyclase/cyclic ADP-ribose hydrolase 1; experiment: Drug metabolism assessed as human CD38 catalytic domain-mediated compound hydrolysis at 1 mM using 4 mg/mL CD38 by RP-HPLC method; assay type: ADME; details: 1000 µM; summary of the method: as §1
[5] = target: T1, ADP-ribosyl cyclase/cyclic ADP-ribose hydrolase 1; experiment: Drug metabolism assessed as human CD38 catalytic domain-mediated compound hydrolysis by measuring 8-NH2-N9-butyl-IDPR level at 1 mM by RP-HPLC method; assay type: ADME; details: 1000 µM; summary of the method: as §1
[6] = Retention time of the compound at 1 mM in presence of human CD38 catalytic domain by RP-HPLC method; assay type: physicochemical; details: 1000 µM; summary of the method: as §1
[7] = target: T1, ADP-ribosyl cyclase/cyclic ADP-ribose hydrolase 1; experiment: Drug level assessed as human CD38 catalytic domain-mediated compound formation using 1 mM 8-NH2-N9-butyl-cIDPR by RP-HPLC method; assay type: ADME; summary of the method: as §1
[8] = Retention time of the compound using 1 mM 8-NH2-N9-butyl-cIDPR in presence of human CD38 catalytic domain by RP-HPLC method; assay type: physicochemical; summary of the method: as §1

Row | SMILES | Drug metabolism [1] | Drug metabolism [3] | Drug metabolism [4] | also measured
1 | O=c1c2ncn3c2ncn1[C@@H]1O[C@H](COP(=O)(O)OP(=O)(O)OCCCC3)[C@@H](O)[C@H]1O | metabolite_detected | – | – | –
2 | Nc1nc2c(=O)n3cnc2n1CCCCOP(=O)(O)OP(=O)(O)OC[C@H]1O[C@@H]3[C@H](O)[C@@H]1O | – | metabolite_notdetected | metabolite_detected | Drug metabolism [5]: metabolite_detected; Retention_time [6]: 9.1 min
3 | Nc1nc2c(=O)[nH]cnc2n1CCCCOP(=O)(O)OP(=O)(O)OC[C@H]1OC(O)[C@H](O)[C@@H]1O (some centres not stated) | – | – | – | Drug metabolism [7]: metabolite_detected; Retention_time [8]: 10.6 min

Second part, led by results:

Row | Drug metabolism [1] | Drug metabolism [3] | Drug metabolism [4] | SMILES | also measured
4 | metabolite_detected | metabolite_notdetected | metabolite_detected | O=c1c2ncn3c2ncn1[C@@H]1O[C@H](COP(=O)(O)OP(=O)(O)OC[C@H]2O[C@@H]3[C@H](O)[C@@H]2O)[C@@H](O)[C@H]1O | IC50 [2]: 276 µM
5 | metabolite_detected | – | – | O=c1c2nc(Br)n3c2ncn1[C@@H]1O[C@H](COP(=O)(O)OP(=O)(O)OCCCC3)[C@@H](O)[C@H]1O | –
